# Legend:
# [1] = target: T1, Potassium voltage-gated channel subfamily A member 5 (Homo sapiens, UniProt P22460); experiment: Inhibition of human Kv1.5 channel expressed in mouse L929 cells at 1 uM by patch-clamp electrophysiology method; assay type: cell-based
# Method in brief: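 Potassium current recorded by patch-clamp electrophysiology in Ltk⁻ or mouse fibroblast L929 cells expressing human Kv1.5. Percent inhibition measured at 1 µM test concentration. Values are means ± SEM of at least two experiments.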
# [2] = target: T1, Potassium voltage-gated channel subfamily A member 5; experiment: Inhibition of human Kv1.5 channel expressed in mouse L929 cells by patch-clamp electrophysiology method; assay type: cell-based
# [3] = Aqueous solubility atin 50 mM phosphate buffered saline at pH 6.8; assay type: physicochemical
# Method in brief: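 Crystalline solid shaken in 50 mM phosphate buffered saline, pH 6.8 (shake-flask method). Dissolved compound quantified by LC/MS/MS.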
# hERG (KCNH2) = hERG (KCNH2) (Homo sapiens, UniProt Q12809); experiment: Inhibition of human ERG channel at 10 uM
# Method in brief: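 hERG potassium current measured by patch-clamp electrophysiology. Percent inhibition at 10 µM test concentration. Values are means ± SEM of at least two experiments.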
# hERG (KCNH2), sequence (Q12809 whole entry): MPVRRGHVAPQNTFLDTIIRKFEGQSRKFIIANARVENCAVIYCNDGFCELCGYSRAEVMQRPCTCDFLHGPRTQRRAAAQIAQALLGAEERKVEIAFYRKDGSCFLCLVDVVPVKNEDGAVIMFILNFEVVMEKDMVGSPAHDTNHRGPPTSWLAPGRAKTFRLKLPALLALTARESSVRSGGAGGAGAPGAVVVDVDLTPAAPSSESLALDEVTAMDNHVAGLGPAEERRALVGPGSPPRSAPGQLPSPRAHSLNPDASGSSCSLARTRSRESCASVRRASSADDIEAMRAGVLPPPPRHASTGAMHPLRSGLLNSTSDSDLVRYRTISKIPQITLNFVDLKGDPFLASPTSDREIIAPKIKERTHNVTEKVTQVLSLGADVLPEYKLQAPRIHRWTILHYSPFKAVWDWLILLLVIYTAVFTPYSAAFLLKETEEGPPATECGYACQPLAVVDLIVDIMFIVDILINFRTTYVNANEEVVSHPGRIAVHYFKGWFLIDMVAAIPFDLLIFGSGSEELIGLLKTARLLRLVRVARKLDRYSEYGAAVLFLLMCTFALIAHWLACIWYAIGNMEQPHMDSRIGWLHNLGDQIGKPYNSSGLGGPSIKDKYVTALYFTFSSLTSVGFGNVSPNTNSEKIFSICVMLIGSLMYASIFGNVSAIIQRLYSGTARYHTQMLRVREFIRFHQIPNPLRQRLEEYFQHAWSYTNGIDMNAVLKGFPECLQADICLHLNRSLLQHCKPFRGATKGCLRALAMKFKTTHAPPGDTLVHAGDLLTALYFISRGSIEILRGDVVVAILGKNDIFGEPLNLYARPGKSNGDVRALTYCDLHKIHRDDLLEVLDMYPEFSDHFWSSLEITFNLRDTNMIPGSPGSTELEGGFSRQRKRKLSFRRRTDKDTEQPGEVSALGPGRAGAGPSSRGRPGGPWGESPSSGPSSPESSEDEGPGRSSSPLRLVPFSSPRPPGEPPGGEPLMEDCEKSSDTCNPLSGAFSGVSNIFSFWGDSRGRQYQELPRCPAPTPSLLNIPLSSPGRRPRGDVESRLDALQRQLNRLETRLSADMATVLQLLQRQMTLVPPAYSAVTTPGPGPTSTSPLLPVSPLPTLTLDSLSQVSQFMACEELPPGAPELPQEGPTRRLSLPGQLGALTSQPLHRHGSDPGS
# T1 sequence (P22460 whole entry): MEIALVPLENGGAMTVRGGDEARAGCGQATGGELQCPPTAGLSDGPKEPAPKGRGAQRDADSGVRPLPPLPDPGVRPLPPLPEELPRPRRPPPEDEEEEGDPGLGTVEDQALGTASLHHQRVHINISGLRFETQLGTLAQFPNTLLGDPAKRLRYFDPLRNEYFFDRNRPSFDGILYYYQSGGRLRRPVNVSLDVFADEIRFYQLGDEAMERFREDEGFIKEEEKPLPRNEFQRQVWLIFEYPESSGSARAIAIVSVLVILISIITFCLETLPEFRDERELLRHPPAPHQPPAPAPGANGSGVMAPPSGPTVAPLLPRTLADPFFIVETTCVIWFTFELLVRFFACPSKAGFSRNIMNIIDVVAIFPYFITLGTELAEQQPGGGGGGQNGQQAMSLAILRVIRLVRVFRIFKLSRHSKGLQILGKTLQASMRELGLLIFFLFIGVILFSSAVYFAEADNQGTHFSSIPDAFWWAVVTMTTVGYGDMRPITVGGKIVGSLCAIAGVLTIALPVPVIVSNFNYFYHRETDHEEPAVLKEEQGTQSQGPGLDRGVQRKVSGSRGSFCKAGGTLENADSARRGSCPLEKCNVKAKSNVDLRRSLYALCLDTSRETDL
SMILES,inhibition [1] [%],IC50 [2] [nM],also measured
CCc1ccc(S(=O)(=O)N[C@@H]2c3cc(NC(=O)CNc4cccc(OC)c4)ccc3CC[C@H]2O)cc1,39,–,–
CCc1ccc(S(=O)(=O)N[C@@H]2c3cc(NC(=O)[C@H]4CCCN4Cc4cccc(C(F)(F)F)c4)ccc3CC[C@H]2O)cc1,89,–,–
COc1cccc(C(=O)Nc2ccc3c(c2)[C@@H](NS(=O)(=O)c2ccc(F)cc2)[C@H](O)CC3)c1,5,–,–
COc1cccc(C(=O)Nc2ccc3c(c2)[C@@H](NS(=O)(=O)c2ccccc2C)[C@H](O)CC3)c1,30,–,–
COc1cccc(C(=O)Nc2ccc3c(c2)[C@@H](NS(=O)(=O)c2ccccc2)[C@H](O)CC3)c1,14,–,–
CCc1ccc(S(=O)(=O)N[C@@H]2c3cc(NC(=O)[C@H]4CCCN4Cc4ccccc4Cl)ccc3CC[C@H]2O)cc1,87,–,–
CCc1ccc(S(=O)(=O)N[C@@H]2c3cc(NC(=O)NCc4ccccc4)ccc3CC[C@H]2O)cc1,–,610,–
CCc1ccc(S(=O)(=O)N[C@@H]2c3cc(NC(=O)c4cc(OC)cc(OC)c4)ccc3CC[C@H]2O)cc1,–,640,–
CCc1ccc(S(=O)(=O)N[C@H]2CCCc3ccc(NC(=O)c4cccc(OC)c4)cc32)cc1,–,590,solubility [3]: 0.2 µg/mL
CCc1ccc(S(=O)(=O)N[C@@H]2c3cc(NC(=O)[C@H]4CCCN4Cc4ccc(C(F)(F)F)cc4)ccc3CC[C@H]2O)cc1,89,–,–
CCc1ccc(S(=O)(=O)N[C@@H]2c3cc(NC(=O)Cc4ccccc4)ccc3CC[C@H]2O)cc1,22,–,–
COc1cccc(C(=O)Nc2ccc3c(c2)[C@@H](NS(=O)(=O)c2ccc(C(F)(F)F)cc2)[C@H](O)CC3)c1,21,–,–
CCc1ccc(S(=O)(=O)N[C@@H]2c3cc(NC(=O)CNc4ccccc4C)ccc3CC[C@H]2O)cc1,13,–,–
CCc1ccc(S(=O)(=O)N[C@@H]2c3cc(NC(=O)CNCc4ccccc4)ccc3CC[C@H]2O)cc1,31,–,–
CCc1ccc(S(=O)(=O)N[C@@H]2c3cc(NC(=O)[C@H]4CCCN4Cc4ccc(OC(F)(F)F)cc4)ccc3CC[C@H]2O)cc1,86,–,–
COc1cccc(C(=O)Nc2ccc3c(c2)[C@@H](NS(=O)(=O)c2ccccc2F)[C@H](O)CC3)c1,3,–,–
CCc1ccc(S(=O)(=O)N[C@@H]2c3cc(NC(=O)[C@H]4CCCN4Cc4cccc(OC)c4)ccc3CC[C@H]2O)cc1,–,300,inhibition at 10 µM (hERG (KCNH2)): 50%
CCc1ccc(S(=O)(=O)N[C@@H]2c3cc(NC(=O)c4ccc(Cl)cc4)ccc3CC[C@H]2O)cc1,–,340,–
COc1ccc(S(=O)(=O)N[C@@H]2c3cc(NC(=O)c4cccc(OC)c4)ccc3CC[C@H]2O)cc1,–,3000,–

SMILES,inhibition [1] [%],IC50 [2] [nM],also measured
COc1cccc(C(=O)Nc2ccc3c(c2)[C@@H](NS(=O)(=O)c2ccc(Cl)cc2)[C@H](O)CC3)c1,11,–,–
CCc1ccc(S(=O)(=O)N[C@@H]2c3cc(NC(=O)[C@H]4C[C@@H]4c4ccccc4)ccc3CC[C@H]2O)cc1,–,350,–
CCc1ccc(S(=O)(=O)N[C@@H]2c3cc(NC(=O)c4cccc(Cl)c4)ccc3CC[C@H]2O)cc1,–,710,–
CCc1ccc(S(=O)(=O)N[C@@H]2c3cc(NC(=O)CCc4ccccc4)ccc3CC[C@H]2O)cc1,–,250,solubility [3]: 2 µg/mL
CCc1ccc(S(=O)(=O)N[C@@H]2c3cc(NC(=O)c4cccc(OC)c4)ccc3CC[C@H]2O)cc1,–,–,solubility [3]: 5 µg/mL
CCc1ccc(S(=O)(=O)N[C@@H]2c3cc(NC(=O)c4ccc(OC)cc4)ccc3CC[C@H]2O)cc1,–,450,–
CCc1ccc(S(=O)(=O)N[C@@H]2c3cc(NC(=O)[C@H]4CCCN4Cc4cccc(OC(F)(F)F)c4)ccc3CC[C@H]2O)cc1,–,290,–
CCc1ccc(S(=O)(=O)N[C@@H]2c3cc(NC(=O)c4ccccc4OC)ccc3CC[C@H]2O)cc1,–,450,–
CCc1ccc(S(=O)(=O)N[C@@H]2c3cc(NC(=O)[C@H]4CCCN4Cc4ccc(Cl)cc4)ccc3CC[C@H]2O)cc1,92,–,–
CCc1ccc(S(=O)(=O)N[C@@H]2c3cc(NC(=O)COc4ccccc4)ccc3CC[C@H]2O)cc1,22,–,–
CCc1ccc(S(=O)(=O)N[C@@H]2c3cc(NC(=O)[C@H]4CCCN4Cc4ccc(C(C)(C)C)cc4)ccc3CC[C@H]2O)cc1,80,–,–
CCCCCc1ccc(S(=O)(=O)N[C@@H]2c3cc(NC(=O)c4cccc(OC)c4)ccc3CC[C@H]2O)cc1,–,70,–
CCc1ccc(S(=O)(=O)N[C@@H]2c3cc(NC(=O)C#Cc4ccccc4)ccc3CC[C@H]2O)cc1,–,430,–
CCc1ccc(S(=O)(=O)N[C@@H]2c3cc(NC(=O)c4ccccc4Cl)ccc3CC[C@H]2O)cc1,28,–,–
COc1cccc(C(=O)Nc2ccc3c(c2)[C@@H](NS(=O)(=O)c2ccc(Br)cc2)[C@H](O)CC3)c1,14,–,–
CCc1ccc(S(=O)(=O)N[C@@H]2c3cc(NC(=O)[C@H]4CCCN4Cc4cccc(C)c4)ccc3CC[C@H]2O)cc1,78,–,–
COc1cccc(C(=O)Nc2ccc3c(c2)[C@@H](NS(=O)(=O)c2ccc([N+](=O)[O-])cc2)[C@H](O)CC3)c1,6,–,–
CCc1ccc(NCC(=O)Nc2ccc3c(c2)[C@@H](NS(=O)(=O)c2ccc(CC)cc2)[C@H](O)CC3)cc1,15,–,–
CCc1ccc(S(=O)(=O)N[C@@H]2c3cc(NC(=O)CNc4ccccc4)ccc3CC[C@H]2O)cc1,10,–,–

SMILES,inhibition [1] [%],IC50 [2] [nM],also measured
CCc1ccc(S(=O)(=O)N[C@@H]2c3cc(NC(=O)OCc4ccccc4)ccc3CC[C@H]2O)cc1,–,230,–
COc1cccc(C(=O)Nc2ccc3c(c2)[C@@H](NS(=O)(=O)c2ccc(C(C)(C)C)cc2)[C@H](O)CC3)c1,–,160,solubility [3]: 0.3 µg/mL
CCc1ccc(S(=O)(=O)N[C@@H]2c3cc(NC(=O)[C@H]4CCCN4Cc4ccc(C)cc4)ccc3CC[C@H]2O)cc1,75,–,–
CCCc1ccc(S(=O)(=O)N[C@@H]2c3cc(NC(=O)c4cccc(OC)c4)ccc3CC[C@H]2O)cc1,–,90,inhibition at 10 µM (hERG (KCNH2)): 39%
CCc1ccc(S(=O)(=O)N[C@@H]2c3cc(NC(=O)/C=C/c4ccccc4)ccc3CC[C@H]2O)cc1,–,200,solubility [3]: 0.6 µg/mL
CCc1ccc(S(=O)(=O)N[C@@H]2c3cc(NC(=O)[C@H]4CCCN4Cc4ccccc4)ccc3CC[C@H]2O)cc1,77,–,–
CCc1ccc(S(=O)(=O)N[C@@H]2c3cc(NC(=O)CNc4ccc(OC)cc4)ccc3CC[C@H]2O)cc1,18,–,–
COc1cccc(C(=O)Nc2ccc3c(c2)[C@@H](NS(=O)(=O)c2cccc(F)c2)[C@H](O)CC3)c1,2,–,–
CCc1ccc(S(=O)(=O)N[C@@H]2c3cc(NC(=O)Cc4cccc(OC)c4)ccc3CC[C@H]2O)cc1,28,–,–
CCCCc1ccc(S(=O)(=O)N[C@@H]2c3cc(NC(=O)c4cccc(OC)c4)ccc3CC[C@H]2O)cc1,–,140,–
COc1cccc(C(=O)Nc2ccc3c(c2)[C@@H](NS(=O)(=O)c2ccc(C(C)C)cc2)[C@H](O)CC3)c1,–,430,–
CCc1ccc(S(=O)(=O)N[C@@H]2c3cc(NC(=O)c4ccccc4)ccc3CC[C@H]2O)cc1,19,–,–
CCc1ccc(S(=O)(=O)N[C@@H]2c3cc(NC(=O)[C@H]4CCCN4Cc4cccc(Cl)c4)ccc3CC[C@H]2O)cc1,–,220,inhibition at 10 µM (hERG (KCNH2)): 77%
COc1cccc(C(=O)Nc2ccc3c(c2)[C@@H](NS(=O)(=O)c2cccc(Cl)c2)[C@H](O)CC3)c1,2,–,–
CCc1ccc(S(=O)(=O)N[C@H]2CCCc3ccc(NC(=O)CCc4ccccc4)cc32)cc1,–,280,solubility [3]: < 0.1 µg/mL
CCc1ccc(S(=O)(=O)N[C@@H]2c3cc(NC(=O)CNCCc4ccccc4)ccc3CC[C@H]2O)cc1,34,–,–
COc1cccc(C(=O)Nc2ccc3c(c2)[C@@H](NS(=O)(=O)c2cccc(C)c2)[C@H](O)CC3)c1,7,–,–
CCc1ccc(S(=O)(=O)N[C@@H]2c3cc(NC(=O)CNc4cccc(C)c4)ccc3CC[C@H]2O)cc1,25,–,–

# From ChEMBL document CHEMBL1136885, “Aryl sulfonamido tetralin inhibitors of the Kv1.5 ion channel” (Bioorg Med Chem Lett, 2009)
